In ChEMBL document CHEMBL5214894, “Biosynthetic Interrogation of Soil Metagenomes Reveals Metamarin, an Uncommon Cyclomarin Congener with Activity against Mycobacterium tuberculosis” (J Nat Prod, 2021):
In brackets after ≈: the same amount, converted by molar mass. Activity calls are given as the source filed them. No cut-off for these calls is given here.

Key:
[1] = tested on: Mycolicibacterium smegmatis; test: Antibacterial activity against Mycobacterium smegmatis mc2 155 assessed as bacterial growth inhibition incubated for 48 hrs Alamar blue staining based assay; format: functional
Outline: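 Culture grown 48 h at 37 °C, shaken in 7H9 with 0.2% glucose, 0.2% glycerol and 0.05% tyloxapol, then diluted to OD600 0.005. Added 1:1 to 2-fold serial dilutions, final 128 to 0.5 μg/mL. Rifampicin control. Static 48 h at 37 °C, then Alamar Blue for 24 h more. Wells staying blue by eye counted as inhibitory.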

[2] = tested on: Mycobacterium tuberculosis; test: Antimycobacterial activity against Mycobacterium tuberculosis H37Rv assessed as bacterial growth inhibition incubated for 6 days by Alamar blue staining based assay; format: functional; conditions: 144 h, time 6 day
Outline: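 Strains passaged at 37 °C in 7H9 with OADC, 0.2% glycerol and 0.02% tyloxapol to OD600 0.5–0.7, then diluted to OD600 0.005. Final test range 5 to 0.009 μg/mL. Rifampicin control. Incubated 6 days at 37 °C with 5% CO2. Tween 80 and Alamar Blue then added for 24 h. Absorbance read at 570 nm, normalized to 600 nm.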

[3] = tested on: Mycobacterium tuberculosis; test: Induction of Mycobacterium tuberculosis CIpc1/P1/P2 proteolytic activity at 0.1 to 10 uM incubated upto 45 mins by FITC-casein fluorescence based assay; conditions: dose 0.1-10 µM
Outline: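 FITC-casein 0.3 μM degraded by 1 μM ClpC1 with 2 μM ClpP1/P2 and 2 mM ATP. Buffer 100 mM Tris, 200 mM KCl, 8 mM MgCl2, pH 7.5. Compound in DMSO at 0.1, 1.0 and 10 μM. Change in fluorescence tracked relative to initial, which was set to 100. Triplicate.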

[4] = target: ATP-dependent Clp protease ATP-binding subunit ClpC1 (Mycobacterium tuberculosis) (UniProt P9WPC9); test: Induction of Mycobacterium tuberculosis H37Rv CIpc1 ATPase activity expressed in Escherichia coli BL21 (DE3) cells at 10 uM incubated for 1 hr by Biomol Green Reagent based assay
Outline: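 His-tagged ClpC1, cloned from H37Rv DNA into pET28c and purified by Ni-NTA. Assay in 100 mM Tris, 200 mM KCl, 8 mM MgCl2, pH 7.5, with 1 μM ClpC1 and 100 μM ATP. Compound in DMSO at 0.1, 1.0 and 10 μM final. Incubated 1 h at 37 °C. Released phosphate detected with BIOMOL Green at OD620. Three independent experiments.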

Micrococcus luteus = test: Antibacterial activity against Micrococcus luteus NRRL B-1018 assessed as inhibition of bacterial growth incubated for 16 hrs by broth micro dilution analysis; format: functional
Outline: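 Broth microdilution in LB, triplicate. Overnight culture diluted 5000-fold; 100 μL added to 100 μL LB holding 2-fold serial dilutions, final 128 to 0.5 μg/mL. Rifampicin control. Static incubation at 37 °C for 16 h. MIC taken as the lowest concentration with no visible growth.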

Sequence of ATP-dependent Clp protease ATP-binding subunit ClpC1 (Mycobacterium tuberculosis) (P9WPC9 whole entry): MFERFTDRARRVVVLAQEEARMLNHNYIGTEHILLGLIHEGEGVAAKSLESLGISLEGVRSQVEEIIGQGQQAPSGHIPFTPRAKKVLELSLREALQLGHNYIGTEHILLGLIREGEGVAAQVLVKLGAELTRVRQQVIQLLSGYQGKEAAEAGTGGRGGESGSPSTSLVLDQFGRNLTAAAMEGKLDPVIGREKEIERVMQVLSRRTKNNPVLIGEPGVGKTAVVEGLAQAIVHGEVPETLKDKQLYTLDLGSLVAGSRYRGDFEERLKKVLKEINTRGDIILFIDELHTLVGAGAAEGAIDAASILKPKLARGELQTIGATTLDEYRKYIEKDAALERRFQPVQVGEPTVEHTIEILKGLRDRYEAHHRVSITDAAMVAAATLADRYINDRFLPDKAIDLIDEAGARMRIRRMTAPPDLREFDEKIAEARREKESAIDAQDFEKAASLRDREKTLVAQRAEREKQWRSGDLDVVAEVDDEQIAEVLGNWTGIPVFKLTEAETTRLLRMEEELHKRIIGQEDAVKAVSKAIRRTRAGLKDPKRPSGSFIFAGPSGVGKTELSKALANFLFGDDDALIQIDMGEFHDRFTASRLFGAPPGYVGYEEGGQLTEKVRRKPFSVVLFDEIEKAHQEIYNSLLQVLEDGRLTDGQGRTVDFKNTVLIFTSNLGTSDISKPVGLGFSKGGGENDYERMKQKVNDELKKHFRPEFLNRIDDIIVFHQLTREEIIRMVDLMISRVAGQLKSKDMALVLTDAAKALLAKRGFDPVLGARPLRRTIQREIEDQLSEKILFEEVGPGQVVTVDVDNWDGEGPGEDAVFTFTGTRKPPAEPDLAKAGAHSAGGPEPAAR

Q: For `C=CC(C)(C)n1cc(C(O)C2NC(=O)[C@H](C(C)C)NC(=O)[C@H](CC(C)C)N(C)C(=O)[C@H](C(C)C)NC(=O)C(C(OC)c3ccccc3)NC(=O)[C@H](C(C)C)NC(=O)C(CC(C)CO)N(C)C2=O)c2ccccc21` (stereo not given in full), which MIC [1] is on record?
A: 16 µg/mL (≈ 15.8 µM)

Q: And the MIC [2]?
A: 0.16 µg/mL (≈ 0.158 µM)

Q: And the Activity [3]?
A: Active

Q: What about the Activity [4] of the same molecule?
A: Active

Q: What about the MIC (Micrococcus luteus) of the same molecule?
A: 8 µg/mL (≈ 7.88 µM)
